Assay outcomes as filed in PubChem.
V1R ag counter: counter-screen for oxytocin receptor agonists: human V1a receptor agonists | CHO-V1R cells, Fluo-8 calcium fluorescence, agonist mode; 0% DMSO, 100% 3 nM vasopressin | activation, % at 3 µM | hit rate 0.25% among 320,000 | P37288;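 active = activation above the mean activation of all tested compounds plus 3 SD, per screening run, cut at about 20% in these data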;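 note: signal is peak over basal fluorescence ratio across a 100 second FLIPR read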
TAAR1 ag: agonists of human TAAR1; Q96RJ0; CHO RD-HGA16 TAAR1, Fluo-8 calcium fluorescence; vehicle wells 0%, saturating PEA agonist 100%; activation, % at 3 µM; hit rate 0.99% among 360,000; AID 624467;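 active = activation above the mean activation of all test compounds in the run plus 3 SD, cut at about 38% in these data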
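test system = CHO RD-HGA16 cells carrying human TAAR1 plus Gα16 | schedule = 17-24 h seeding, 75 min 37 °C dye, 30 min RT | compound dosing = 3 µM single concentration | control set = DMSO and PEA EC100 | replicates = n 1 | signal = Fluo-8 fluorescence, 5 s baseline then 140 s kinetic read | measure = percent activation vs PEA EC100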
TAAR1 antag: human TAAR1 antagonism; CHO RD-HGA16 TAAR1, Fluo-8 calcium fluorescence, antagonist; hit rate 1.5% among 360,000; inhibition, % at 3 µM; Q96RJ0;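 active = inhibition above a per-plate cutoff, the mean inhibition of test compounds on that plate plus 3 SD, cut at about 49% in these data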;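 note: 0% = DMSO plus EC80 beta-PEA response and 100% = DMSO alone without agonist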
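test system = CHO RD-HGA16 cells bearing hTAAR1 | replication = singlicate | controls = DMSO-only wells and EC80 β-PEA-stimulated wells | reagent = EC80 β-phenethylamine stimulus | read-out basis = percent inhibition of PEA-evoked calcium signal, max/basal emission ratio | schedule = seeding 17-24 h prior, 75-min 37 °C, 30-min RT dye loading | signal = kinetic Fluo-8 calcium fluorescence measurement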
OXTR potentiator: potentiates the human oxytocin receptor response. CHO-OTR cells, Fluo-8 calcium fluorescence, potentiator mode; 0% = oxytocin EC15, 100% = EC100. activation, % at 3 µM. hit rate 0.061% among 320,000. AID 2445;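 active = activation above that plate's cutoff, the mean activation of tested compounds plus 3 SD, cut at about 6.6% in these data, passing the limit was not always enough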;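 note: 100% uses oxytocin at 75 nM as the full agonist control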
Target sequence (P30559 whole entry, looked up): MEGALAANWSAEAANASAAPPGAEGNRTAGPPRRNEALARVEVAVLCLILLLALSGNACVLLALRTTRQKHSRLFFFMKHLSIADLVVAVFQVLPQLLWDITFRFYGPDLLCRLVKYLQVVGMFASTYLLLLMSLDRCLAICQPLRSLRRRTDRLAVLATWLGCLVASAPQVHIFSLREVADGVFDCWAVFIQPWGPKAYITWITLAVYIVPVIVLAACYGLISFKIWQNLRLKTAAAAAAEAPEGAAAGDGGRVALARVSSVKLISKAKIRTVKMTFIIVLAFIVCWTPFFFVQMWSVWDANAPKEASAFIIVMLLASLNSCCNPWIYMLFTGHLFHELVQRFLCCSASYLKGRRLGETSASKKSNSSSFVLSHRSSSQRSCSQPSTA
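Replication – single well per compound, singlicate · Assay system – CHO cell line stably expressing human OTR · Timing – 6 min pre-incubation, 100 s read · Measure – normalized max/min fluorescence ratio, % activation · Doses – 3.0 µM, one dose · Detection – Fluo-8 calcium dye fluorescence · Probe or stimulus – oxytocin near EC15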
OXTR ag: activates the human oxytocin receptor | P30559 | CHO-OTR cells, Fluo-8 calcium fluorescence; normalized: DMSO 0%, oxytocin 100% | activation, % at 3 µM | hit rate 0.32% among 320,000 | AID 2435;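 active = activation above the mean of all tested compounds plus 3 SD, cutoff set per screening run, cut at about 20% in these data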;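 note: peak over basal fluorescence ratio from a 100 s FLIPR kinetic read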
TAAR1 nonsel count: nonselective antagonism, TAAR1 counter-screen; shares compounds with TAAR1 antag; counterscreen cell line, calcium fluorescence, antagonist mode; inhibition, % at 3 µM; hit rate 77% among 2,400; AID 651780; in the data active = inhibition above about 22%;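 note: CHO-Ga16 host cells stimulated with ATP at an EC80 level; 0% = agonist EC80 plus vehicle and 100% = vehicle without agonist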
TAAR1 antag conf: confirmation of human TAAR1 antagonists; shares compounds with TAAR1 antag; TAAR1-expressing cells, fluorescence antagonist read-out; inhibition, % at 3 µM; hit rate 40% among 2,400; AID 651785; in the data active = inhibition above about 49%;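 note: CHO-Ga16 host cells challenged with agonist PEA near its EC80; 0% = agonist at EC80 plus vehicle and 100% = vehicle with no agonist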
Ga16 ag counter: counter-screen for TAAR1 antagonists: nonselective Ga16 agonists. shares compounds with TAAR1 antag. Ga16-expressing cells, calcium fluorescence, agonist counterscreen. activation, % at 3 µM. hit rate 18% among 2,400; in the data active = activation above about 12%;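 note: 0% = vehicle wells and 100% = saturating stimulus response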
TAAR1 ag counter: TAAR1 agonism, antagonist counter-screen; shares compounds with TAAR1 antag; hTAAR1 cell line, fluorescence activation, agonist mode; activation, % at 3 µM; hit rate 2% among 2,400; AID 651955; in the data active = activation above about 37%;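 note: CHO cells stably expressing TAAR1 with calcium dye readout; 0% = DMSO vehicle and 100% = full agonist response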
* = called active by the depositor; . = no result shown. An excerpt weighted towards active compounds, which were near 2.3% of everything screened.

SMILES	V1R ag counter	TAAR1 ag	TAAR1 antag	OXTR potentiator	OXTR ag	TAAR1 nonsel count	TAAR1 antag conf	Ga16 ag counter	TAAR1 ag counter
Cc1ccc(NC(=O)c2ccc(CSc3nnc(-c4ccncc4)n3C)cc2)cc1	0	3	-1	-3	1	.	.	.	.
CC(C)(C)OC(=O)C[C@@H]1C/C=C\C[C@@H](CC(=O)N[C@@H](CO)Cc2ccccc2)C(=O)NC[C@@H](c2ccccc2)OC1=O	1	16	67*	7	-1	28*	47	6	4
C=CC[C@@H](CC(=O)N(CCO)Cc1ccccc1)C(=O)NC[C@H](OC(=O)[C@@H](CC=C)Cc1ccc(F)cc1)c1ccccc1	4	20	89*	-9	3	36*	63*	9	10
CCCOc1ccc(-c2cc(C(=O)NCC3CCCO3)c3ccccc3n2)cc1 (stereo unspecified)	0	12	42	-15	-1	.	.	.	.
O=C(NCc1ccccc1C(F)(F)F)c1cccc2c1C(=O)c1ccc(N3CCC(N4CCCCC4)CC3)cc1S2(=O)=O	.	16	42	.	.	.	.	.	.
Cc1ccc(/C=N/NC(=O)CSc2nnc(-c3ccc(Cl)cc3)n2-c2ccccc2)o1	0	12	58*	-7	-2	26*	45	7	5
O=C(NCC(c1ccco1)N1CCc2ccccc2C1)C(=O)Nc1ccccc1 (stereo unspecified)	-1	26	-4	-10	-1	.	.	.	.
COc1ccc(NC(=O)c2cc(-c3cc(C)c(C)cc3O)n[nH]2)c(OC)c1	2	3	-12	-21	-1	.	.	.	.
Cc1cccc(-c2cc(C(=O)Nc3ccc4c(c3)OCCO4)c3ccccc3n2)c1	-1	8	45	-11	-1	.	.	.	.
O=C(NCC(=O)N(Cc1ccccc1)C(C(=O)NCC1CCCO1)c1ccccc1)c1ccco1 (stereo unspecified)	5	19	53*	-9	7	20	46	10	10
COc1ccc(N(C)S(=O)(=O)c2cccc(C(=O)Nc3ccc(-n4cnnn4)cc3)c2)cc1	14	19	75*	-21	14	47*	52*	13*	5
Cc1ccccc1Cn1cc(NC(=O)c2cc(-c3ccco3)on2)cn1	0	3	-24	-2	-1	.	.	.	.
CC1CCN(C(=O)c2ccc(NS(=O)(=O)c3ccccc3)cc2)CC1	2	7	11	-7	4	.	.	.	.
CCOC(=O)c1c(C)[nH]c(C(=O)COC(=O)C2(C)CC2(Cl)Cl)c1C (stereo unspecified)	6	15	71*	-22	2	45*	74*	11	14
Cc1ccc(S(=O)(=O)N2CCOCC2)cc1NC(=O)CNC(C)c1ccccc1 (stereo unspecified)	3	2	4	-9	2	.	.	.	.
C[C@@H](C(=O)O)[C@H]1C[C@]1(C)[C@H](NC(=O)OCc1ccccc1)c1ccccc1	0	-1	75*	-9	0	6	3	2	-1
NC(=O)COc1cccc(/C=N/NC(=O)c2ccc(-n3cccc3)cc2)c1	0	7	84*	-2	1	18	55*	5	3
Cc1cc(NCCO)nc(-n2nc(C)cc2C)n1	0	1	57*	-8	1	-3	-4	2	2
c1cc(-c2cc3nc(NC4CCCCC4)ccn3n2)ccc1OCCN1CCOCC1	.	16	61*	.	.	24*	42	11	18
CCc1ccc(NC(=S)N(Cc2cccc(Br)c2)CC2CCC(C(=O)O)CC2)cc1 (stereo unspecified)	1	8	61*	-8	0	12	27	5	23
COc1ccc2oc(C(=O)NCCc3ccccc3)c(C)c2c1	-1	3	-4	4	-2	.	.	.	.
COc1ccc2ccccc2c1/C=N/NC(=O)c1nnn(-c2nonc2N)c1CN(C)C	0	2	-3	-9	-1	.	.	.	.
O=C(Nc1ccc(-c2csc(Nc3ccccc3)n2)cc1)c1ccccc1	0	6	74*	-7	0	26*	53*	5	6
COc1ccc2cc(-c3cc(C(=O)O)c4ccccc4n3)ccc2c1	0	6	2	-14	1	.	.	.	.
Cn1c(C(=O)Nc2ccc3c(c2)OCCO3)cc2c(=O)n(C)c3ccccc3c21	4	3	52*	-8	-1	10	35	8	13
SMILES	V1R ag counter	TAAR1 ag	TAAR1 antag	OXTR potentiator	OXTR ag	TAAR1 nonsel count	TAAR1 antag conf	Ga16 ag counter	TAAR1 ag counter
CCN(Cc1cc2ccccc2[nH]c1=O)S(=O)(=O)c1ccc(OC)cc1	9	6	-18	-4	1	.	.	.	.
Cc1ccc(CNC(=O)c2ccccc2SCC(=O)NCC2CCCCC2)cc1	0	12	63*	-3	-2	26*	45	9	7
CN1CCN(C(=O)Nc2cccc3ccccc23)CC1	1	1	3	2	0	.	.	.	.
COc1cccc(NC(=O)CCc2nnc3ccc(N4CCN(c5cccc(OC)c5)CC4)nn23)c1	0	.	.	-9	0	.	.	.	.
COc1cc(CNc2ncnc3c2ncn3[C@H]2CN(CCN3CCOCC3)C[C@@H](CO)O2)cc(OC)c1OC	.	2	2	.	.	.	.	.	.
COc1ccc(C2=NS(=O)(=O)N(C)C(C(=O)N(C)Cc3ccccc3)=C2)cc1OC	6	7	52*	-17	7	23*	34	8	6
CC1=C(C(=O)Nc2cc(C(=O)N3CCN(c4cccc(C)c4C)CC3)ccc2C)SCCO1	8	6	62*	-13	6	34*	46	5	4
Cc1cc(C(=O)OCC(=O)NC2CCCCC2)c(C)o1	0	1	6	5	-1	.	.	.	.
O=C(N/N=C/c1ccccn1)c1[nH]c2ccc([N+](=O)[O-])cc2c1-c1ccccc1	1	9	50*	-14	2	18	51*	12*	22
CN1CCN(C2=Cc3ccccc3Sc3cc(F)c(F)cc32)CC1	3	37	-5	-2	7	.	.	.	.
